# Laboratory results: publication PMC12153341 (Nucleic Acids Research, 2025)
# Where “and” joins values, the source holds several entries; their conditions need not be identical. Identical values can stand only once. Entries after “also recorded” stand apart in the source; their conditions may differ.
# T1: KIF2C Nt (KIF2C1-79) (Homo sapiens, UniProt Q99661)
# T1 sequence (Q99661 1-79): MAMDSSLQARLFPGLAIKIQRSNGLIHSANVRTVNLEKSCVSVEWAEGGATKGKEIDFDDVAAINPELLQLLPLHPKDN
# T2: BRCA2_(48-218) phosphorylated by PLK1 (human, UniProt P51587 48-218, phosphoserine 193, phosphothreonine 207; 15N-labelled)
# T2 sequence (looked up): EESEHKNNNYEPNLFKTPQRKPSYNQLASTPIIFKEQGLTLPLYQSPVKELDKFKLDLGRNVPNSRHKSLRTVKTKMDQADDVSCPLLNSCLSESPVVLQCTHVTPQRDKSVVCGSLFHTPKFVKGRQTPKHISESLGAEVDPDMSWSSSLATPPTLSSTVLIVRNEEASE
# B1: KIF2C N-terminal domain, KIF2C_(1-79) (domain or fragment, human, UniProt Q99661 1-79, looked up)
# chain: MAMDSSLQARLFPGLAIKIQRSNGLIHSANVRTVNLEKSCVSVEWAEGGATKGKEIDFDDVAAINPELLQLLPLHPKDN
# modifications: 15N-labelled where it is the observed protein in NMR
# Key:
# [1] = system: Opto-KIF2C condensates in Flp-In T-REx 293 cells; test: Opto-KIF2C foci formation; assay type: cell-based; details: mitotic cells; for number of optogenetic KIF2C condensates formed upon blue light exposure: light ON
# [2] = system: proteins in the vicinity of TurboID-Opto-KIF2C condensates, Flp-In T-Rex 293 cells; assay type: cell-based; details: light OFF and ON conditions
# In short: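 Flp-In T-REx 293 cells stably carrying TurboID-Opto-KIF2C, nocodazole-arrested, at 75% confluence, induced with 6 ng/ml doxycycline for 16 h. Biotin added while cells received 15 min of blue-light cycles (4 s light/30 s dark), or kept dark. Lysates sonicated and cleared; 1 mg protein bound to streptavidin-agarose 3 h at 4°C, stringently washed, boiled in Laemmli buffer. Detection by HRP immunoblot with ECL.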
# [3] = system: Opto-KIF2C condensates in Flp-In T-REx 293 cells; assay type: cell-based
# In short: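 Opto-KIF2C expression induced with 1 μg/ml doxycycline for 16 h in cells plated at ~70% confluency in DMEM. Mitotic arrest used 100 ng/ml nocodazole for 16 h. Condensation induced under 488 nm LEDs at 10 mW/cm2, with 5 min of 4 s light/10 s dark cycles. Cells fixed in 4% PFA 15 min, permeabilized in 0.2% Triton 10 min, blocked in 3% BSA; primary and secondary antibodies 1 h RT each.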
# [4] = system: Opto-KIF2C foci in Flp-In T-REx 293 cells; test: SIM measurement of Opto-KIF2C foci area; assay type: cell-based; details: mitotic cells, 5 min 488 nm light, about 0.1 μm^2 without nocodazole
# KIF2C Nt (KIF2C1-79) = biological target: T1, KIF2C Nt (KIF2C1-79); assay type: binding; details: 15N-labeled KIF2C1-79, molar ratios 1:0 to 1:2, DPBS pH 7.0, 10°C
# KIF2A Nt (KIF2A1-77) = KIF2A Nt (KIF2A1-77) (Homo sapiens, UniProt O00139); assay type: binding; details: 15N-labeled KIF2A1-77, molar ratios 1:0 to 1:2, DPBS pH 7.0, 10°C
# [5] = biological target: KIF2A N-terminal domain, KIF2A_(1-77) (human) (UniProt O00139); test: ITC
# [6] = biological target: KIF2C N-terminal domain, KIF2C_(1-79) (human) (UniProt Q99661); test: ITC
# [7] = biological target: T2, BRCA2_(48-218) phosphorylated by PLK1; test: NMR titration
# Sequence of KIF2A N-terminal domain, KIF2A_(1-77) (human) (O00139 1-77): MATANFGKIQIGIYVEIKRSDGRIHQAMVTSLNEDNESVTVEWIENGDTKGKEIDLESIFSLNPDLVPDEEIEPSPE
# Sequence of KIF2A Nt (KIF2A1-77) (O00139 1-77): as above
molecule,measurement,setting,value
COc1cc2c(Nc3ccc(NC(=O)c4ccccc4)cc3)ncnc2cc1OCCCN1CCOCC1 [ZM447439],formation of KIF2C condensates formed without light,[1]; light OFF,completely abolished
same,number of optogenetic KIF2C condensates formed upon blue light exposure,[1]; Noc (+),did not change
same,number of optogenetic KIF2C condensates formed upon blue light exposure,[1]; Noc (-),mildly decreased
same,abundance of PLK1 in the vicinity of KIF2C condensates,[2],less abundant
same,"BRCA2-pT207 in KIF2C condensates (immunofluorescence, co-localization)",[3]; Flp-In T-Rex 293 cells,could not detect; also recorded: abolished
same,PLK1 and PLK1-pT210 within Opto-KIF2C condensates (immunofluorescence),"[3]; mitotic cells, absence or presence of nocodazole",unable to detect
COC(=O)Nc1nc2ccc(C(=O)c3cccs3)cc2[nH]1 [nocodazole],area of the Opto-KIF2C condensates,[4],about 0.15 μm^2
"BRCA2_194-214: non-phosphorylated synthetic BRCA2 peptide, residues 194-214 (WSSSLATPPTLSSTVLIVRNE)",binding to KIF2C Nt by NMR chemical shift analysis,KIF2C Nt (KIF2C1-79),did not detect any binding
same,binding to KIF2A Nt by NMR chemical shift analysis,KIF2A Nt (KIF2A1-77),did not detect any binding
BRCA2_(194-214(pT207)) peptide (from UniProt P51587 194-214),Kd,[5],600 nM
same,dH,[5],-15.7 kcal/mol and -18.1 kcal/mol
same,Kd,[6],480 nM and 1300 nM
same,dH,[6],-19.1 kcal/mol and -12.1 kcal/mol
B1,binding result,[7],binds
